Assay results: ChEMBL document CHEMBL3877271, “Antagonizing STAT3 activation with benzo[b]thiophene 1, 1-dioxide based small molecules” (Eur J Med Chem, 2017)
The source made the active and inactive calls. The calls are words filed in the database; no cut-off is given here.

Experiments:
[1] = Antiproliferative activity against human A549 cells after 72 hrs by MTT assay; type: functional, cell-based; conditions: A549, 72 h
How it was run: (§1)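 Cells in RPMI-1640 with 10% FBS, penicillin/streptomycin, 37 °C, 5% CO₂; seeded 3000-5000 cells/well, left overnight (16 h), then medium replaced with fresh medium holding serial dilutions in triplicate for 72 h. MTT read-out; viability = absorbance of treated/solvent control × 100%. Stattic served as reference.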

[2] = Antiproliferative activity against human MCF7 cells after 72 hrs by MTT assay; type: functional, cell-based; conditions: MCF7, 72 h; how it was run: as §1
[3] = Antiproliferative activity against human HCT116 cells after 72 hrs by MTT assay; type: functional, cell-based; conditions: HCT-116, 72 h; how it was run: as §1
MDA-MB-231 [4] = assay: Potency index, ratio of stattic IC50 to compound IC50 for human MDA-MB-231 cells; type: functional
MCF7 = assay: Potency index, ratio of stattic IC50 to compound IC50 for human MCF7 cells; type: functional
HCT-116 = assay: Potency index, ratio of stattic IC50 to compound IC50 for human HCT116 cells; type: functional
[5] = molecular target: Signal transducer and activator of transcription 3 (Homo sapiens) (UniProt P40763); assay: Inhibition of STAT3 phosphorylation at Tyr-705 residue in human MDA-MB-231 cells after 24 hrs by Western blot method; type: cell-based
Chain of Signal transducer and activator of transcription 3 (Homo sapiens) (P40763 whole entry): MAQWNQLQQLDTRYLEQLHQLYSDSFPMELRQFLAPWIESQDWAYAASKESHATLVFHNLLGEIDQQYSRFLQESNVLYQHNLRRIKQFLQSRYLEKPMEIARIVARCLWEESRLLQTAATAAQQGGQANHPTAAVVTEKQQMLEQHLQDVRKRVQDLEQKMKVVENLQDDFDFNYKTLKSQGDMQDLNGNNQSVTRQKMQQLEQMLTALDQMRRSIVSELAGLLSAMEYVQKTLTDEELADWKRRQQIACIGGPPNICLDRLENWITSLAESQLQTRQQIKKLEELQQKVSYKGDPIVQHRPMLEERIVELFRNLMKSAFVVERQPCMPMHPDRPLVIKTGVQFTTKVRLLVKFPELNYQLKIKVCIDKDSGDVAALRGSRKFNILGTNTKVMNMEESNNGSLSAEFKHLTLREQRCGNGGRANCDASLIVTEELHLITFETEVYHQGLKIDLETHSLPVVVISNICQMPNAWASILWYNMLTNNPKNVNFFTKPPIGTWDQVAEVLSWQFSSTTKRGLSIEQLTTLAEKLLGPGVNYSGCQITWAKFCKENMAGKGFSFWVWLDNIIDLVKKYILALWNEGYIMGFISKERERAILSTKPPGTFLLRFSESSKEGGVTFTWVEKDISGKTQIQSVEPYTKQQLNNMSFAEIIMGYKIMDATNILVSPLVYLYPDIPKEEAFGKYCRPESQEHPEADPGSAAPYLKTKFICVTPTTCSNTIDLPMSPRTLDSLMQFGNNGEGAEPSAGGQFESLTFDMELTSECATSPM

[6] = Effect on total STAT3 protein level in human MDA-MB-231 cells at 1 to 5 uM after 24 hrs by Western blot method; type: cell-based; conditions: mda-mb-231, 24 h
How it was run: (§2)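 MDA-MB-231 cells treated 24 h, trypsinised and lysed in RIPA buffer (50 mM Tris-HCl pH 7.4, 150 mM NaCl, 0.25% deoxycholate, 1% NP-40, 1 mM EDTA, protease inhibitors). Equal total protein from whole-cell lysates immunoblotted; Stattic 5 µM used as comparator.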

MDA-MB-231 [7] = assay: Induction of apoptosis in human MDA-MB-231 cells assessed as increase in cleaved PARP expression at 1 to 5 uM after 24 hrs by Western blot method; type: functional, cell-based; how it was run: as §2
MDA-MB-231 [8] = assay: Induction of apoptosis in human MDA-MB-231 cells assessed as increase in cleaved caspase-3 expression at 1 to 5 uM after 24 hrs by Western blot method; type: functional, cell-based; how it was run: as §2
MDA-MB-231 [9] = assay: Induction of apoptosis in human MDA-MB-231 cells assessed as live cells at 1 uM after 24 hrs by Annexin-V FITC/propidium iodide staining based flow cytometry (reference value: 90.3%); type: functional
MDA-MB-231 [10] = assay: Induction of apoptosis in human MDA-MB-231 cells assessed as early apoptotic cells at 1 uM after 24 hrs by Annexin-V FITC/propidium iodide staining based flow cytometry (reference value: 3.8%); type: functional
MDA-MB-231 [11] = assay: Induction of apoptosis in human MDA-MB-231 cells assessed as late apoptotic cells at 1 uM after 24 hrs by Annexin-V FITC/propidium iodide staining based flow cytometry (reference value: 1.8%); type: functional
MDA-MB-231 [12] = assay: Induction of apoptosis in human MDA-MB-231 cells assessed as necrotic cells at 1 uM after 24 hrs by Annexin-V FITC/propidium iodide staining based flow cytometry (reference value: 4.1%); type: functional
MDA-MB-231 [13] = assay: Induction of apoptosis in human MDA-MB-231 cells assessed as live cells at 3 uM after 24 hrs by Annexin-V FITC/propidium iodide staining based flow cytometry (reference value: 90.3%); type: functional
MDA-MB-231 [14] = assay: Induction of apoptosis in human MDA-MB-231 cells assessed as early apoptotic cells at 3 uM after 24 hrs by Annexin-V FITC/propidium iodide staining based flow cytometry (reference value: 3.8%); type: functional
MDA-MB-231 [15] = assay: Induction of apoptosis in human MDA-MB-231 cells assessed as late apoptotic cells at 3 uM after 24 hrs by Annexin-V FITC/propidium iodide staining based flow cytometry (reference value: 1.8%); type: functional
MDA-MB-231 [16] = assay: Induction of apoptosis in human MDA-MB-231 cells assessed as necrotic cells at 3 uM after 24 hrs by Annexin-V FITC/propidium iodide staining based flow cytometry (reference value: 4.1%); type: functional
MDA-MB-231 [17] = assay: Induction of apoptosis in human MDA-MB-231 cells assessed as live cells at 5 uM after 24 hrs by Annexin-V FITC/propidium iodide staining based flow cytometry (reference value: 90.3%); type: functional
MDA-MB-231 [18] = assay: Induction of apoptosis in human MDA-MB-231 cells assessed as late apoptotic cells at 5 uM after 24 hrs by Annexin-V FITC/propidium iodide staining based flow cytometry (reference value: 1.8%); type: functional
MDA-MB-231 [19] = assay: Induction of apoptosis in human MDA-MB-231 cells assessed as necrotic cells at 5 uM after 24 hrs by Annexin-V FITC/propidium iodide staining based flow cytometry (reference value: 4.1%); type: functional
MDA-MB-231 [20] = assay: Induction of apoptosis in human MDA-MB-231 cells assessed as live cells at 7 uM after 24 hrs by Annexin-V FITC/propidium iodide staining based flow cytometry (reference value: 90.3%); type: functional
MDA-MB-231 [21] = assay: Induction of apoptosis in human MDA-MB-231 cells assessed as necrotic cells at 7 uM after 24 hrs by Annexin-V FITC/propidium iodide staining based flow cytometry (reference value: 4.1%); type: functional
MDA-MB-231 [22] = assay: Induction of ROS generation in human MDA-MB-231 cells at 3 uM after 24 hrs by DCFH-DA staining based flow cytometry relative to control; type: functional
How it was run: (§3)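 3 × 10⁵ cells/well in 6-well plates treated 24 h (0, 1, 3, 5 µM). Medium replaced with serum-free medium holding DCFH-DA at 10 µM final, 20 min at 37 °C. Cells washed twice, trypsinised, resuspended in warm PBS and read by flow cytometry.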

MDA-MB-231 [23] = assay: Induction of ROS generation in human MDA-MB-231 cells at 5 uM after 24 hrs by DCFH-DA staining based flow cytometry relative to control; type: functional; how it was run: as §3
MDA-MB-231 [24] = assay: Inhibition of colony formation in human MDA-MB-231 cells up to 6 uM incubated for 24 hrs measured after 14 days by crystal violet staining based assay; type: functional, cell-based
How it was run: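 Cells plated at 800-1000 per well in 6-well plates. Treated next day with vehicle or 0.5-6 µM for 24 h, then grown 10-14 d until colonies appeared. Stained with crystal violet for 4 h; colonies scored manually.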

Mus musculus [25] = assay: In vivo inhibition of STAT3 phosphorylation in ICR mouse tumor implanted with mouse 4T1 cells at 10 mg/kg, ip daily for 11 days measured on day 12 by Western blot method; type: functional, organism-based
How it was run: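 Male ICR mice, 5 weeks old, inoculated with 2 × 10⁶ 4T1 cells at the right armpit. At 24 h, randomised into groups of 6 and dosed i.p.; vehicle PBS/DMSO (8:2) daily for 11 days. Killed day 12; tumours weighed; TI% = (1 − mean treated/mean control weight) × 100. Tumour p-STAT3 and STAT3 assessed by western blot.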

Mus musculus [26] = assay: Toxicity in ICR mouse implanted with mouse 4T1 cells assessed as body weight loss at 10 mg/kg, ip daily for 11 days measured daily during compound dosing; type: organism-based; conditions: in vivo, 264 h
How it was run: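 4T1-bearing male ICR mice (5 weeks, 6/group), dosed i.p. with PBS/DMSO (8:2) vehicle control. Body weight recorded daily. BI% = (1 − mean treated/mean control body weight) × 100.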

With `O=S1(=O)C=Cc2cccc(Nc3cccc(C(F)(F)F)c3)c21` the IC50 [1] was 360 nM, the IC50 [2] was 750 nM and the IC50 [3] was 330 nM. For the same molecule, the “Ratio IC50” value (MDA-MB-231 [4]) was 1.5 - 12, the “Ratio IC50” value (MCF7) was 1.5 - 12 and the “Ratio IC50” value (HCT-116) was 1.5 - 12. For the same molecule, the inhibition [5] was “Dose-dependent effect”, the Activity [6] was “Non-Toxic” and the Activity (MDA-MB-231 [7]) was “Active”. The Activity (MDA-MB-231 [8]) was “Active”, the Activity (MDA-MB-231 [9]) was 84.2% and the Activity (MDA-MB-231 [10]) was 6.3%. The Activity (MDA-MB-231 [11]) was 3.4%, the Activity (MDA-MB-231 [12]) was 6.2% and the Activity (MDA-MB-231 [13]) was 83.4%. The Activity (MDA-MB-231 [14]) was 6.8%, the Activity (MDA-MB-231 [15]) was 4.1% and the Activity (MDA-MB-231 [16]) was 5.8%. The Activity (MDA-MB-231 [17]) was 75.3%, the Activity (MDA-MB-231 [18]) was 7.2% and the Activity (MDA-MB-231 [19]) was 7.2%. For the same molecule, the Activity (MDA-MB-231 [20]) was 72.2%, the Activity (MDA-MB-231 [21]) was 6.9% and the “fold change (FC)” value (MDA-MB-231 [22]) was 1.74. For the same molecule, the “fold change (FC)” value (MDA-MB-231 [23]) was 1.94, the inhibition (MDA-MB-231 [24]) was “Active” and the inhibition (Mus musculus [25]) was “Active”. For the same molecule, the Activity (Mus musculus [26]) was “Non-Toxic”.
